The source of these data is ChEMBL document CHEMBL3853323, “Small Antimicrobial Agents Based on Acylated Reduced Amide Scaffold” (J Med Chem, 2016).

≈ marks a conversion by molar mass, not a printed value. Calls of active or inactive are those of the source. The rule behind the calls is not given here. Where only a bound is given, the exact number is not on record here.

Data set [1] relates to Escherichia coli. In words: Antibacterial activity against Escherichia coli ATCC 25922 after 16 to 20 hrs by two fold serial dilution method. Type of data set: functional. The essentials:
(§1)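 MIC as lowest concentration giving complete inhibition of growth after 20 h; at least three independent experiments, each in duplicate.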

A short description of data set [2]: Cytotoxicity against human K562 cells assessed as cell viability after 24 hrs by MTT assay. It is filed as toxicity, cell-based. The method, boiled down:
(§2)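 Cells seeded at 5×10^4 per well and left 12 h, then exposed 24 h to compound at 100, 50, 25, 12.5 or 6.25 μg/mL diluted in medium. Medium replaced, MTT added for 4 h, solubilized 12 h at 37 °C, A550 read; viability % = (A − Ablank)/(Acontrol − Ablank) × 100. Run at least three times.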
(Tetrazolium dyes change colour on reduction, which living cells bring about.)

The test system of another data set is Pseudomonas aeruginosa. In words: Antibacterial activity against Pseudomonas aeruginosa ATCC 27853 after 16 to 20 hrs by two fold serial dilution method. It is filed as functional. The essentials: as §1
Data set [3] can be described thus: Cytotoxicity against human HK2 cells assessed as cell viability after 24 hrs by MTT assay. Type of data set: toxicity, cell-based, HK-2. The method, boiled down:
as §2

Data set [4] in a line: Hemolytic activity in human RBC after 1 hr. Type of data set: ADME, cell-based, Erythrocyte. As to conditions: human red blood cells. The essentials: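 Fresh K2EDTA human RBCs, PBS-washed, as 5% v/v suspension mixed 1:1 with compound dilutions, 37 °C for 1 h. Supernatant after centrifugation diluted in PBS, A540 read. % hemolysis relative to 2% Triton X-100 (positive) and PBS (negative). At least three runs, each in duplicate.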

The next data set deals with Enterococcus faecalis. In words: Antibacterial activity against vancomycin resistant Enterococcus faecalis ATCC 700802 after 16 to 20 hrs by two fold serial dilution method. It is filed as functional. The method, boiled down:
(§3)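 Broth MIC: the lowest concentration giving complete growth inhibition after 20 h. Run at least three times, in duplicate each time.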

Data set [5] deals with Staphylococcus aureus. Briefly: Antibacterial activity against methicillin-resistant Staphylococcus aureus ATCC 33591 after 16 to 20 hrs by two fold serial dilution method. It is filed as functional. The method, boiled down:
as §3

The next data set has as its system Klebsiella pneumoniae. Briefly: Antibacterial activity against Klebsiella pneumoniae ATCC 13383 after 16 to 20 hrs by two fold serial dilution method. It is filed as functional. The method, boiled down: as §1
Data set [6] has as its system Staphylococcus epidermidis. Briefly: Antibacterial activity against methicillin-resistant Staphylococcus epidermidis RP62A after 16 to 20 hrs by two fold serial dilution method. Type of data set: functional. The method, boiled down:
as §3

The test system of data set [7] is Staphylococcus aureus. In words: Antibacterial activity against methicillin-resistant Staphylococcus aureus induced ventilator-associated pneumonia bearing Wistar rat model assessed as reduction in lung infiltrated proinflammatory cells at 10 mg/kg, iv measured after 1 to 3 days by hematoxylin and eosin staining based light microscopy. Type of data set: functional, organism-based. The method, boiled down: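 Male Wistar rats (6‒8 weeks, ~200 g) were fasted at least 12 h and given urethane 1 g/kg i.p. Pneumonia was induced by slow intratracheal injection of 100 μL PBS with 2×10^5 CFU/mL MRSA under mechanical ventilation. Compound was given at 10 mg/kg i.v. via tail vein. H&E-stained lung sections were scored for neutrophil infiltration and alveolar integrity over time, five random sections each.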

Data set [8] can be described thus: Selectivity ratio of IC50 for human K562 cells to MIC for methicillin-resistant Staphylococcus aureus ATCC 33591. It is filed as ADME, cell-based.
In a further data set the test system is Rattus norvegicus. In words: Antiinflammatory activity in methicillin-resistant Staphylococcus aureus induced ventilator-associated pneumonia bearing Wistar rat model assessed as reduction in TNF-alpha levels in bronchoalveolar lavage fluid at 10 mg/kg, iv measured after 1 to 3 days by ELISA. It is filed as functional, organism-based. The method, boiled down:
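Same MRSA pneumonia rat model with 10 mg/kg i.v. tail-vein dosing. Rats were sacrificed and exsanguinated. Lungs were lavaged through a tracheal needle with 1 mL sterile PBS for six cycles. Specimens were homogenized and TNF-α was measured by ELISA.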
In general terms: In an ELISA, binding on a coated surface is turned into a signal by an enzyme label.

Data set [9] has as its system Staphylococcus aureus. Briefly: Bactericidal activity against methicillin-resistant Staphylococcus aureus ATCC 33591 assessed as disruption of bacterial membrane at 25 ug/ml after 2 hrs by propidium iodide staining based fluorescence microscopy. Type of data set: functional. The method, boiled down:
(§4)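 Mid-log MRSA was exposed to compound at 37 °C for 2 h, pelleted and washed three times in PBS. Cells were stained sequentially with PI (5 µg/mL) and DAPI (10 µg/mL), 15 min each on ice in the dark. Imaged with a 100× oil objective; DAPI channel 460 nm, PI channel 620 nm.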

Data set [10] has as its system Acinetobacter baumannii. In words: Inhibition of biofilm formation in Acinetobacter baumannii at 2 ug/ml incubated overnight by crystal violet staining based assay. Type of data set: functional. The method, boiled down: (§5)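 Overnight culture diluted 1:100 into 10% MHII broth, incubated with compound overnight at 37 °C. Growth read at OD600, then biomass stained with crystal violet; CV OD divided by growth OD and normalized to untreated control. Triplicate, mean ± STDEV.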

For data set [11], the system named is Escherichia coli. In words: Inhibition of biofilm formation in Escherichia coli ATCC 25922 at 0.6 ug/ml incubated overnight by crystal violet staining based assay. It is filed as functional. The method, boiled down:
as §5

Data set [12] relates to Escherichia coli. In words: Inhibition of biofilm formation in Escherichia coli ATCC 25922 at 2 ug/ml incubated overnight by crystal violet staining based assay. Type of data set: functional. The essentials:
as §5

Data set [13] relates to Staphylococcus aureus. In words: Bactericidal activity against methicillin-resistant Staphylococcus aureus ATCC 33591 for 10 mins to 2 hrs by time kill assay. Type of data set: functional. The method, boiled down:
(§6)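 MRSA grown to mid-log in TSB was diluted to 10^6 CFU/mL. […] Samples were diluted 10^2–10^4-fold and plated on TSB agar. CFU were counted after overnight incubation at 37 °C and plotted against time.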

Data set [14] has as its system Staphylococcus aureus. Briefly: Bactericidal activity against methicillin-resistant Staphylococcus aureus ATCC 33591 assessed as disruption of bacterial membrane at 25 ug/ml after 2 hrs by DAPI staining based fluorescence microscopy. It is filed as functional. The essentials: as §4
In data set [15] the test system is Staphylococcus aureus. Briefly: Antibacterial activity against methicillin-resistant Staphylococcus aureus ATCC 33591 at 0.5 times MIC after 14 passages. It is filed as functional. The method, boiled down: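 Resistance passaging: the starting MIC was measured as in the MIC assay. Bacteria from the 1/2 MIC well seeded the next day's assay. Repeated daily for 14 passages.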

Data set [16] concerns Acinetobacter baumannii. Briefly: Inhibition of biofilm formation in Acinetobacter baumannii at 0.6 ug/ml incubated overnight by crystal violet staining based assay. Type of data set: functional. The essentials:
as §5

Data set [17] is described as follows: Selectivity ratio of IC50 for human HK2 cells to MIC for methicillin-resistant Staphylococcus aureus ATCC 33591. It is filed as ADME, cell-based.
The subject of data set [18] is Staphylococcus aureus. Briefly: Bactericidal activity against methicillin-resistant Staphylococcus aureus ATCC 33591 at 25 to 50 ug/ml for 10 mins to 2 hrs by time kill assay. Type of data set: functional. The essentials: as §6

For the compound `N=C(N)NCCC[C@H](N)C(=O)N[C@@H](Cc1ccccc1)CN(CC(=O)NCc1cccc2ccccc12)C(=O)c1ccc2ccccc2c1`, the MIC in the data set with Escherichia coli [1] came to 50 µg/mL (≈ 76 µM); in the data set with Pseudomonas aeruginosa, 25 µg/mL (≈ 38 µM); against Enterococcus faecalis it was 25 µg/mL (≈ 38 µM); with Staphylococcus aureus [5], 25 µg/mL (≈ 38 µM); with Klebsiella pneumoniae it was 25 µg/mL (≈ 38 µM); in [6], 12.5 µg/mL (≈ 19 µM). In addition, the IC50 at 24 h in [2] and in [3] was over 100 µg/mL each time. The compound further returned an HC50 at 1 h in [4] of 300 µg/mL.

Take `NCCCC[C@H](N)C(=O)N[C@@H](Cc1ccccc1)CN(CC(=O)NCC12CC3CC(CC(C3)C1)C2)C(=O)CC12CC3CC(CC(C3)C1)C2`: the minimum inhibitory concentration (MIC) stood at 3.12 µg/mL (≈ 4.73 µM) with Escherichia coli [1]; 6.25 µg/mL (≈ 9.47 µM) in the data set with Pseudomonas aeruginosa; 6.25 µg/mL (≈ 9.47 µM) in the data set with Enterococcus faecalis; 1.56 µg/mL (≈ 2.36 µM) against Staphylococcus aureus [5]; 6.25 µg/mL (≈ 9.47 µM) with Klebsiella pneumoniae; 3.12 µg/mL (≈ 4.73 µM) in data set [6]. Moreover, the outcome in the data set with Staphylococcus aureus [7], in the data set with Rattus norvegicus, with Staphylococcus aureus [9], in the data set on Staphylococcus aureus [14], with Staphylococcus aureus [15] and with Staphylococcus aureus [18] was Active. The IC50 at 24 h in [2] was determined as 83.2 µg/mL (≈ 126 µM); in data set [3] it was 86.3 µg/mL (≈ 131 µM). Moreover, the selectivity ratio in [8] and in [17] was over 50 throughout. Further, the 50% haemolytic concentration (HC50) at 1 h in data set [4] was found to be 85 µg/mL. For the same compound, the inhibition entry in the data set with Acinetobacter baumannii [10] and in the data set with Escherichia coli [12] was “Active” throughout. For the same compound, the inhibition at 0.6 µg/mL in the data set on Escherichia coli [11] and with Acinetobacter baumannii [16] was over 50% throughout. Also, in the data set on Staphylococcus aureus [13], the Activity result was “Dose-dependent effect”.

As a reminder, the MIC is the lowest concentration that inhibits growth of the organism. In general, IC50 refers to the concentration that inhibits the measured activity by half. As a reminder, the HC50 is the concentration giving 50% haemolysis. A higher HC50 goes with less damage to red cells. One may read the inhibition as how much of the control response was suppressed.
